Bioassay records: PubChem, several laboratories
The list is not random: actives were taken first. Their share in the collection is about 0.17%.
Bcl-XL Bim block = inhibitors of Bim-Bcl-XL interaction, human | Bim peptide-Bcl-XL binding, bead flow cytometry, fluorescence | actives 0.04% (n = 190,000) | inhibition, % at 10 µM
Bfl-1 Bim block = inhibitors of Bim-Bfl-1 interaction, human; Q16548; Bead-based flow cytometry, Bim-Bfl-1 binding inhibition; inhibition, % at 10 µM; actives 0.12% (n = 190,000);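 note: 0% = wells without compound plus tracer and 100% = blocker peptide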
Target sequence (Q16548 whole entry, looked up): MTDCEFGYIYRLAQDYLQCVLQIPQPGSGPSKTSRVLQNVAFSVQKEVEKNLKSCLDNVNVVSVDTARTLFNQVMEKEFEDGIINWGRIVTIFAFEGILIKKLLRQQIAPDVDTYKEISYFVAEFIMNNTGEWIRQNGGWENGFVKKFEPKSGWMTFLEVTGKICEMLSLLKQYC
Bcl-2 Bim block = inhibitors of Bim-Bcl-2 interaction, human. P10415. Bead-based flow cytometry, Bim peptide-Bcl-2 binding. inhibition, % at 10 µM. actives 0.06% (n = 190,000); in the data active = inhibition above about 40%;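 note: 0% = no compound wells with probe peptide and 100% = reference peptide inhibitor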
Biofilm kill mix = mixtures killing C. albicans biofilm; C. albicans biofilm persisters + clotrimazole, fluorescence viability; primary screen in compound mixtures of four per well; inhibition, % at 7.6 µM; actives 0.02% (n = 120,000); AID 1242;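 active = inhibition above 30.3% in the primary screen of four-compound pools, then above 30% when the compound was retested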;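 note: compounds exposed to preformed 24 h biofilms for 48 h; 0% = untreated biofilm control and 100% = clotrimazole plus chlorhexidine kill blank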
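Test system: C. albicans CAF4-2 wild-type biofilms; buffer or medium: RPMI/MOPS medium, pH 7.0; schedule: 24 h biofilm formation, then 48 h compound exposure, 37 °C; detection: Alamar Blue fluorescence; measure: percent inhibition of biofilm viability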
Bcl-W Bim block = disrupts Bim peptide binding to human Bcl-W. Q92843. bead-based flow cytometry. inhibition, % at 10 µM. actives 0.02% (n = 190,000);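 note: 0% = bound tracer without compound and 100% = peptide blocker; higher means less fluorescent Bim peptide bound to Bcl-W beads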
Bim-Bcl-B = disrupts Bim peptide binding to human Bcl-B; actives 0.073% (n = 190,000); bead-based flow cytometry; inhibition, % at 10 µM; Q9HD36;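 note: 0% = tracer peptide without compound and 100% = reference inhibitor peptide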
Target sequence (Q9HD36 whole entry, looked up): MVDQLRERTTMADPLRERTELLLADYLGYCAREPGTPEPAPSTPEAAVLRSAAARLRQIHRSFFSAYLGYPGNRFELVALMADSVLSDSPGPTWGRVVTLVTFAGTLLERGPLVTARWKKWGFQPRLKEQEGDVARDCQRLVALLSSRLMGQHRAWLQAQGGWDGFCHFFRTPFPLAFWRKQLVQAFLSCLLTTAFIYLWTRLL
* marks the source's active call; other numbers are inactive results; nt = no result given. Cut-off read from the data, not from the text of the source, unless noted: active = inhibition above about 40%.

SMILES	Bcl-XL Bim block	Bfl-1 Bim block	Bcl-2 Bim block	Biofilm kill mix	Bcl-W Bim block	Bim-Bcl-B
Cc1ccc(NC(=O)Nc2sc(=S)n(C)c2C)cc1	-6.0	-10.0	-7.0	nt	-1.0	-11.0
C=CCn1c(C)cc(-c2csc(N)n2)c1C	7.0	11.0	13.0	nt	14.0	33.0
Cc1[nH]c2ccccc2c1C(=O)COC(=O)c1c(-c2c(F)cccc2Cl)noc1C	41.0*	43.0*	28.0	12.4	29.0	21.0
COc1ccc(OCC(O)CN2C(=O)c3ccccc3S2(=O)=O)cc1 (centres undefined)	2.0	-9.0	-6.0	nt	1.0	-5.0
Nc1c(C(=O)NCC2CCCO2)sc2nc3c(c(-c4ccco4)c12)CC/C3=C\c1ccco1 (centres undefined)	37.0	38.0	65.0*	10.4	33.0	52.0*
CCOC(=O)c1ccc(NC(=O)CSCc2ccco2)cc1	-4.0	-8.0	-9.0	nt	-2.0	-12.0
CC(CCc1ccccc1)NC(=O)C1CCN(S(=O)(=O)N2CCCCC2)CC1 (centres undefined)	41.0*	38.0	28.0	nt	25.0	25.0
CCN1/C(=C/c2ccc3cc(C)ccc3[n+]2CC)Sc2cc(C)c(C)cc21	19.0	39.0	40.0*	32.3*	14.0	-26.0
CC(C)(C)c1ccc(-c2cn(-c3ccc(Br)cc3)c3[n+]2CCCS3)cc1	-2.0	-1.0	-1.0	31.4*	0.0	-2.0
Cc1ccc(-c2nc3c(c(=O)[nH]c(=O)n3Cc3ccccc3)n2C)o1	2.0	40.0*	8.0	15.4	9.0	-4.0
O=C(O)C1CCN(C(=O)c2csc(-c3ccc4c(c3)CCO4)n2)CC1	nt	nt	nt	33.1	nt	nt
Cc1[nH]c2ccccc2c1C(=O)COC(=O)c1c(-c2ccccc2Cl)noc1C	-8.0	0.0	-3.0	21.4	-2.0	-2.0
O=C1c2ccccc2-c2onc3ccc(NCCCn4ccnc4)c1c23	100.0*	79.0*	88.0*	nt	94.0*	92.0*
Cc1[nH]c(C)c2c(=O)n(-c3ccccc3)ncc12	-2.0	-8.0	-4.0	nt	-1.0	-5.0
c1ccc(-c2cn(-c3ccccc3)c3[n+]2CCS3)cc1	-1.0	3.0	0.0	8.9	0.0	-3.0
Cc1cc(C)c(C)c(Oc2ncnc(N)c2[N+](=O)[O-])c1	-2.0	-1.0	-2.0	7.7	-1.0	-4.0
Cc1ccc(C)c(Oc2ncnc(N)c2[N+](=O)[O-])c1	46.0*	43.0*	31.0	-6.0	29.0	24.0
CCCCN=C1NC(=O)C(CC(=O)Nc2ccc(Cl)cc2)S1 (centres undefined)	-1.0	-1.0	2.0	nt	-4.0	0.0
O=S1(=O)N=C(N(CCO)/N=C/c2ccncc2)c2ccccc21	40.0*	7.0	12.0	11.2	30.0	23.0
Cc1nc2ncccn2c1-c1csc(Nc2ccc(O)cc2)n1	62.0*	19.0	13.0	1.1	35.0	33.0
COc1ccc(NC(=O)c2cccnc2Nc2ccc(OC)cc2)cc1	-10.0	-24.0	-9.0	nt	-1.0	-14.0
Cc1nc(=S)c2ccccc2[nH]1	15.0	68.0*	87.0*	nt	11.0	85.0*
CC(=O)NC(=O)Nc1sc(=S)n(C)c1C	49.0*	56.0*	34.0	nt	37.0	33.0
Cc1cc2nc(/C(C#N)=C/c3ccncc3)[nH]c2cc1C	39.0	38.0	44.0*	11.2	47.0*	34.0
CN1C(=O)/C(=C/c2ccc(-c3ccccc3[N+](=O)[O-])o2)SC1=Nc1ccc(Cl)c(C(=O)O)c1	64.0*	33.0	34.0	4.4	44.0*	44.0*
SMILES	Bcl-XL Bim block	Bfl-1 Bim block	Bcl-2 Bim block	Biofilm kill mix	Bcl-W Bim block	Bim-Bcl-B
O=S1(=O)N=C(N(CCO)/N=C/c2ccccc2)c2ccccc21	21.0	1.0	4.0	15.0	11.0	14.0
CCCn1c(C)cc(-c2csc(N)n2)c1C	15.0	30.0	27.0	nt	25.0	46.0*
CCOC(=O)c1ccc(NC(=O)CSCCC(=O)O)cc1	61.0*	50.0*	90.0*	13.2	62.0*	84.0*
NC1=NC2(CCN(Cc3ccccc3)CC2)n2c(nc3ccccc32)N1	-3.0	-15.0	-9.0	nt	-3.0	-8.0
CCN1/C(=C/c2ccc3cc(C)ccc3[n+]2CC)Sc2ccccc21	13.0	14.0	15.0	14.0	5.0	-22.0
COc1ccc(C(=S)N2CCCCCC2)cc1	53.0*	52.0*	37.0	5.9	46.0*	38.0
C=C(C)CNC(=S)N/N=C(\C)c1ccc(-n2ccnc2)cc1	0.0	-10.0	-10.0	nt	4.0	-6.0
Clc1cccc(Cl)c1CNc1ccc(N2CCCC2)cc1	4.0	59.0*	21.0	6.8	25.0	2.0
